Test system: not listed separately
Experiment: Cytotoxicity against african green monkey Vero cells infected with Coxsackievirus B3 assessed as growth inhibition after 48 hrs by Reed-Muench analysis
Format: cell-based
Settings: chlorocebus sabaeus, read-out: TC50
Method in brief: (§1)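 Vero cells plated at 2.5 × 10^4 per well and grown 24 h to a monolayer, then exposed to a range of test compound concentrations for 48 h at 37 °C. Cell damage was monitored as CPE, and TC50 came from Reed and Muench analysis. Each experiment was run three times.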

Structure (SMILES)	CC50 at 48 h [µM]
Oc1ccc2cc[n+](CCc3ccccc3)cc2c1	389
COc1ccc2cc[n+](CCc3ccccc3)cc2c1O	352
COc1ccc2cc[n+](CCc3ccccc3C)cc2c1O	584
COc1ccc(CC[n+]2ccc3ccc(OC)c(O)c3c2)cc1	464
COc1ccc2cc[n+](CCc3ccccc3)cc2c1OC	584
COc1cc2cc[n+](CCc3ccccc3)cc2cc1OC	1010
COc1ccc2cc[n+](CCc3ccc(F)cc3)cc2c1OC	1380
COc1ccc(CC[n+]2ccc3ccc(OC)c(OC)c3c2)cc1	49.5
c1ccc(CC[n+]2ccc3ccc4c(c3c2)OCO4)cc1	815
Fc1ccc(CC[n+]2ccc3ccc4c(c3c2)OCO4)cc1	581
COc1cc2cc[n+](CCc3ccc(F)cc3)cc2cc1OC	665
COc1cc2cc[n+](CCc3ccccc3F)cc2cc1OC	206
COc1cc2cc[n+](CCc3cccc(Cl)c3)cc2cc1OC	131
COc1cc2cc[n+](CCc3ccccc3C)cc2cc1OC	970
COc1cc2c[n+](CCc3ccccc3C)ccc2cc1O	234
COc1cc2c[n+](CCc3ccccc3F)ccc2cc1O	333
Oc1ccc2cc[n+](CCc3cccc(Cl)c3)cc2c1	200
Oc1ccc2cc[n+](CCc3ccc(F)cc3)cc2c1	1100
Cc1ccccc1CC[n+]1ccc2ccc(O)cc2c1	772
COc1ccccc1CC[n+]1ccc2ccc(O)cc2c1	1060
COc1cc2c[n+](CCc3ccccc3)ccc2c(OC)c1OC	2780
COc1ccc(CC[n+]2ccc3c(OC)c(OC)c(OC)cc3c2)cc1	46

Test system: Enterovirus A71
Experiment: Antiviral activity against Enterovirus 71 infected in african green monkey vero cells assessed as inhibition of viral replication by Reed-Muench analysis
Format: functional, organism-based
Settings: Enterovirus A

Structure (SMILES)	IC50 [µM]
Oc1ccc2cc[n+](CCc3ccccc3)cc2c1	152
c1ccc(CC[n+]2ccc3ccc4c(c3c2)OCO4)cc1	91.1
Fc1ccc(CC[n+]2ccc3ccc4c(c3c2)OCO4)cc1	45.8
COc1cc2cc[n+](CCc3ccc(F)cc3)cc2cc1OC	107
NC(=O)c1ncn([C@@H]2O[C@H](CO)[C@@H](O)[C@H]2O)n1 [RIBAVIRIN]	2120

Test system: Coxsackievirus B3
Experiment: Antiviral activity against Coxsackievirus B3 infected in african green monkey vero cells assessed as inhibition of viral replication by Reed-Muench analysis
Format: functional, organism-based
Settings: Enterovirus B
Method in brief: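 Vero monolayers infected with 100 TCID50 CVB3, then kept in maintenance medium (MEM plus 2% FBS) with or without test compound at various concentrations. Viral CPE was scored once the virus control reached 4+. The 50% inhibitory concentration came from Reed and Muench analysis. Three independent experiments.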

Structure (SMILES)	IC50 [µM]
Oc1ccc2cc[n+](CCc3ccccc3)cc2c1	25
COc1ccc2cc[n+](CCc3ccccc3)cc2c1O	91.1
COc1ccc2cc[n+](CCc3ccccc3C)cc2c1O	> 337
COc1ccc(CC[n+]2ccc3ccc(OC)c(O)c3c2)cc1	> 107
COc1ccc2cc[n+](CCc3ccccc3)cc2c1OC	209
COc1cc2cc[n+](CCc3ccccc3)cc2cc1OC	> 337
COc1ccc2cc[n+](CCc3ccc(F)cc3)cc2c1OC	> 320
COc1ccc(CC[n+]2ccc3ccc(OC)c(OC)c3c2)cc1	> 11.4
c1ccc(CC[n+]2ccc3ccc4c(c3c2)OCO4)cc1	30.4
Fc1ccc(CC[n+]2ccc3ccc4c(c3c2)OCO4)cc1	> 335
COc1cc2cc[n+](CCc3ccc(F)cc3)cc2cc1OC	> 320
COc1cc2cc[n+](CCc3ccccc3F)cc2cc1OC	> 53.3
COc1cc2cc[n+](CCc3cccc(Cl)c3)cc2cc1OC	> 33.9
COc1cc2cc[n+](CCc3ccccc3C)cc2cc1OC	> 323
COc1cc2c[n+](CCc3ccccc3C)ccc2cc1O	112
COc1cc2c[n+](CCc3ccccc3F)ccc2cc1O	> 111
Oc1ccc2cc[n+](CCc3cccc(Cl)c3)cc2c1	> 38.6
Oc1ccc2cc[n+](CCc3ccc(F)cc3)cc2c1	> 336
Cc1ccccc1CC[n+]1ccc2ccc(O)cc2c1	371
COc1ccccc1CC[n+]1ccc2ccc(O)cc2c1	> 352
COc1cc2c[n+](CCc3ccccc3)ccc2c(OC)c1OC	> 927
COc1ccc(CC[n+]2ccc3c(OC)c(OC)c(OC)cc3c2)cc1	> 10.6
NC(=O)c1ncn([C@@H]2O[C@H](CO)[C@@H](O)[C@H]2O)n1 [RIBAVIRIN]	910

Test system: not listed separately
Experiment: Selectivity index, ratio of TC50 for african green monkey vero cells to IC50 for Coxsackievirus B3
Format: toxicity, cell-based
Settings: read-out: Selectivity Index
Method in brief: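 Selectivity index is TC50 divided by IC50. TC50 is from 48 h CPE monitoring of compound-treated uninfected Vero monolayers. IC50 is from CPE scoring at 4+ virus control in Vero cells infected with 100 TCID50 CVB3 and kept in MEM with 2% FBS. Both values came from Reed and Muench analysis, in triplicate experiments.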

Structure (SMILES)	selectivity ratio
Oc1ccc2cc[n+](CCc3ccccc3)cc2c1	15.6
COc1ccc2cc[n+](CCc3ccccc3)cc2c1O	3.9
COc1ccc2cc[n+](CCc3ccccc3)cc2c1OC	2.8
c1ccc(CC[n+]2ccc3ccc4c(c3c2)OCO4)cc1	26.8
COc1cc2c[n+](CCc3ccccc3C)ccc2cc1O	2.1
Cc1ccccc1CC[n+]1ccc2ccc(O)cc2c1	2.1

Test system: not listed separately
Experiment: Cytotoxicity against african green monkey Vero cells infected with Enterovirus 71 assessed as growth inhibition after 48 hrs by Reed-Muench analysis
Format: cell-based
Settings: chlorocebus sabaeus, read-out: TC50
Method in brief: as §1

Structure (SMILES)	CC50 at 48 h [µM]
Oc1ccc2cc[n+](CCc3ccccc3)cc2c1	534
c1ccc(CC[n+]2ccc3ccc4c(c3c2)OCO4)cc1	820
Fc1ccc(CC[n+]2ccc3ccc4c(c3c2)OCO4)cc1	420
COc1cc2cc[n+](CCc3ccc(F)cc3)cc2cc1OC	864

Test system: not listed separately
Experiment: Selectivity index, ratio of TC50 for african green monkey vero cells to IC50 for Enterovirus 71
Format: toxicity, cell-based
Settings: read-out: Selectivity Index

Structure (SMILES)	selectivity ratio
Oc1ccc2cc[n+](CCc3ccccc3)cc2c1	3.5
c1ccc(CC[n+]2ccc3ccc4c(c3c2)OCO4)cc1	9
Fc1ccc(CC[n+]2ccc3ccc4c(c3c2)OCO4)cc1	9.2
COc1cc2cc[n+](CCc3ccc(F)cc3)cc2cc1OC	8.1
